Reference: ChEMBL document CHEMBL4422684, “Identification of novel lysine demethylase 5-selective inhibitors by inhibitor-based fragment merging strategy” (Bioorg Med Chem, 2019)

Key:
[1] = target: Lysine-specific demethylase 5A (Homo sapiens, UniProt P29375); assay: Potency index, ratio of CPI-455 IC50 to test compound IC50 for human C-terminal FLAG-tagged KDM5A (1 to 1090 residues) expressed in baculovirus infected Sf9 insect cells
[2] = target: T1, Lysine-specific demethylase 3A (Homo sapiens) (UniProt Q9Y4C1); assay: Inhibition of human N-terminal FLAG-tagged KDM3A (2 to 1321 residues) expressed in baculovirus infected Sf9 insect cells at 25 uM using H3(1-21)K9(Me1)-GGK(Biotin)/2-OG as substrate measured after 1 hr by Alphalisa assay relative to control
T1 sequence (whole entry): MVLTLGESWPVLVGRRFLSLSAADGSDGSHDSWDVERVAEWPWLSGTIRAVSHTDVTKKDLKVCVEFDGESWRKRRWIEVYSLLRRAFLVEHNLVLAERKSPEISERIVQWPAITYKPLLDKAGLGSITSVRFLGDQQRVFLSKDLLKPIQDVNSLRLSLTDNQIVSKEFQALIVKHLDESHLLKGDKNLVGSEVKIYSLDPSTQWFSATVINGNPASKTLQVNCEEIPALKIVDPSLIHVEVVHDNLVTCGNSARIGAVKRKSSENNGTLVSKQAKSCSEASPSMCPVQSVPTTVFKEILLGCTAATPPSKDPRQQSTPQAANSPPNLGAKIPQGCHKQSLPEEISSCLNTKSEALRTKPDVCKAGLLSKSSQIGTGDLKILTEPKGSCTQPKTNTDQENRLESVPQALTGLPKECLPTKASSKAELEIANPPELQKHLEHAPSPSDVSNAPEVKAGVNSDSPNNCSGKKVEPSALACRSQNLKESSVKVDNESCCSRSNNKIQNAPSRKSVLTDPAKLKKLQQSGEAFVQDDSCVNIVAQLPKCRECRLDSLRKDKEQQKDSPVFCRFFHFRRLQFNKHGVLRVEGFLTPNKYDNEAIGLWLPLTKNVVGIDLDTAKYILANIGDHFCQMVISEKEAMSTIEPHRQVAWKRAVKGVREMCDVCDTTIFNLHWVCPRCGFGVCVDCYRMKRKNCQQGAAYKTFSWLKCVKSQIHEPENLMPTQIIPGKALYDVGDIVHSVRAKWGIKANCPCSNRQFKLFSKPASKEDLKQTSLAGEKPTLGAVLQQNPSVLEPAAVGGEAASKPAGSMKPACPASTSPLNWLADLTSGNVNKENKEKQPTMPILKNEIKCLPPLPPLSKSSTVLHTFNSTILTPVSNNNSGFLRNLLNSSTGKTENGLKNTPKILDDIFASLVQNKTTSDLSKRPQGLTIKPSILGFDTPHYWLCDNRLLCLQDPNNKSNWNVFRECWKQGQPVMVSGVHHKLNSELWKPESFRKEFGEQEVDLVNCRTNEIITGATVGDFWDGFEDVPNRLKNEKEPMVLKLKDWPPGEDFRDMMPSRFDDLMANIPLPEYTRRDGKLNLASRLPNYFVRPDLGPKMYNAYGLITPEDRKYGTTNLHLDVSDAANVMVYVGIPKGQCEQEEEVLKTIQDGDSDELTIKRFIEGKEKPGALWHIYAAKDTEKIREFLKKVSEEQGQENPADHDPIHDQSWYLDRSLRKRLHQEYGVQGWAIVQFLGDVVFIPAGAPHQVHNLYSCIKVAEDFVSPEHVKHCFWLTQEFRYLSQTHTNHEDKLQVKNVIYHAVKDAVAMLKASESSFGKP
In short: (§1)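 AlphaLISA demethylase assay in 50 mM HEPES pH 7.5, 0.1% BSA, 0.01% Tween 20 with DMSO. Enzyme and inhibitor combined, then peptide plus 2-OG (50 µM), Fe(II) (5 µM) and ascorbate (100 µM) in the added mix; 1 h at room temperature with shaking.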

[3] = target: T2, Lysine-specific demethylase 4A (Homo sapiens, UniProt O75164); assay: Inhibition of human N-terminal His-tagged KDM4A (1 to 350 residues) expressed in Escherichia coli using H3(21-44)-K36(Me3)-GK(Biotin)/2-OG as substrate measured after 1 hr by Alphalisa assay; in short: as §1
T2 sequence (O75164 whole entry): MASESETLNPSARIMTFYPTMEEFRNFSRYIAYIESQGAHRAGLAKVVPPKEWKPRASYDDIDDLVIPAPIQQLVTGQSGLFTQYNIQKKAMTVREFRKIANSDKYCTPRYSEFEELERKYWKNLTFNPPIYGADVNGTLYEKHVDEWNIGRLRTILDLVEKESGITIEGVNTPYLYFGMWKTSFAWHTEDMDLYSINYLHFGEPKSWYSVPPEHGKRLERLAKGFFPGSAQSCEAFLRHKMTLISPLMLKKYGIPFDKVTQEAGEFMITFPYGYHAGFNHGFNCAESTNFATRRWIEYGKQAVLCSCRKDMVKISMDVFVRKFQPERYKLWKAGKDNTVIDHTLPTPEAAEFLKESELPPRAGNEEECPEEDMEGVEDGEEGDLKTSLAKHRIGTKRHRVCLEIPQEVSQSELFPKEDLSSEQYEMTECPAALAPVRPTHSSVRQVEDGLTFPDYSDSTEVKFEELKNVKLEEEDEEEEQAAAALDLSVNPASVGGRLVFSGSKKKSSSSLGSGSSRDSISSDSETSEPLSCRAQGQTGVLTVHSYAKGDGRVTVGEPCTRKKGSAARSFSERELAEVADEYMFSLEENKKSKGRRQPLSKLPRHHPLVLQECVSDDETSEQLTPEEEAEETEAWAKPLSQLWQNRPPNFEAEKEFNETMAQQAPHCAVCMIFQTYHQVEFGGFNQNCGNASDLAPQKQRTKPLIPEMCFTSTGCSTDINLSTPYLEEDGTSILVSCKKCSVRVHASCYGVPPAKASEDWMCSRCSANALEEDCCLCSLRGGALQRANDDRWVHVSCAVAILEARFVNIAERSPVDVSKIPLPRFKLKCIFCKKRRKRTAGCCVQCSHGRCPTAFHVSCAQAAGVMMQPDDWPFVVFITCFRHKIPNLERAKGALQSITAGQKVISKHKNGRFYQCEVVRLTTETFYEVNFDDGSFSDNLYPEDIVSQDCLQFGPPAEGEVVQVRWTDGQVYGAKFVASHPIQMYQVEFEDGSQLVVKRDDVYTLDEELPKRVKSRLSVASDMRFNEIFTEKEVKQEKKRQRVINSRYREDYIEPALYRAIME

Lysine-specific demethylase 5A, sequence (P29375 whole entry, the tested form may be a part): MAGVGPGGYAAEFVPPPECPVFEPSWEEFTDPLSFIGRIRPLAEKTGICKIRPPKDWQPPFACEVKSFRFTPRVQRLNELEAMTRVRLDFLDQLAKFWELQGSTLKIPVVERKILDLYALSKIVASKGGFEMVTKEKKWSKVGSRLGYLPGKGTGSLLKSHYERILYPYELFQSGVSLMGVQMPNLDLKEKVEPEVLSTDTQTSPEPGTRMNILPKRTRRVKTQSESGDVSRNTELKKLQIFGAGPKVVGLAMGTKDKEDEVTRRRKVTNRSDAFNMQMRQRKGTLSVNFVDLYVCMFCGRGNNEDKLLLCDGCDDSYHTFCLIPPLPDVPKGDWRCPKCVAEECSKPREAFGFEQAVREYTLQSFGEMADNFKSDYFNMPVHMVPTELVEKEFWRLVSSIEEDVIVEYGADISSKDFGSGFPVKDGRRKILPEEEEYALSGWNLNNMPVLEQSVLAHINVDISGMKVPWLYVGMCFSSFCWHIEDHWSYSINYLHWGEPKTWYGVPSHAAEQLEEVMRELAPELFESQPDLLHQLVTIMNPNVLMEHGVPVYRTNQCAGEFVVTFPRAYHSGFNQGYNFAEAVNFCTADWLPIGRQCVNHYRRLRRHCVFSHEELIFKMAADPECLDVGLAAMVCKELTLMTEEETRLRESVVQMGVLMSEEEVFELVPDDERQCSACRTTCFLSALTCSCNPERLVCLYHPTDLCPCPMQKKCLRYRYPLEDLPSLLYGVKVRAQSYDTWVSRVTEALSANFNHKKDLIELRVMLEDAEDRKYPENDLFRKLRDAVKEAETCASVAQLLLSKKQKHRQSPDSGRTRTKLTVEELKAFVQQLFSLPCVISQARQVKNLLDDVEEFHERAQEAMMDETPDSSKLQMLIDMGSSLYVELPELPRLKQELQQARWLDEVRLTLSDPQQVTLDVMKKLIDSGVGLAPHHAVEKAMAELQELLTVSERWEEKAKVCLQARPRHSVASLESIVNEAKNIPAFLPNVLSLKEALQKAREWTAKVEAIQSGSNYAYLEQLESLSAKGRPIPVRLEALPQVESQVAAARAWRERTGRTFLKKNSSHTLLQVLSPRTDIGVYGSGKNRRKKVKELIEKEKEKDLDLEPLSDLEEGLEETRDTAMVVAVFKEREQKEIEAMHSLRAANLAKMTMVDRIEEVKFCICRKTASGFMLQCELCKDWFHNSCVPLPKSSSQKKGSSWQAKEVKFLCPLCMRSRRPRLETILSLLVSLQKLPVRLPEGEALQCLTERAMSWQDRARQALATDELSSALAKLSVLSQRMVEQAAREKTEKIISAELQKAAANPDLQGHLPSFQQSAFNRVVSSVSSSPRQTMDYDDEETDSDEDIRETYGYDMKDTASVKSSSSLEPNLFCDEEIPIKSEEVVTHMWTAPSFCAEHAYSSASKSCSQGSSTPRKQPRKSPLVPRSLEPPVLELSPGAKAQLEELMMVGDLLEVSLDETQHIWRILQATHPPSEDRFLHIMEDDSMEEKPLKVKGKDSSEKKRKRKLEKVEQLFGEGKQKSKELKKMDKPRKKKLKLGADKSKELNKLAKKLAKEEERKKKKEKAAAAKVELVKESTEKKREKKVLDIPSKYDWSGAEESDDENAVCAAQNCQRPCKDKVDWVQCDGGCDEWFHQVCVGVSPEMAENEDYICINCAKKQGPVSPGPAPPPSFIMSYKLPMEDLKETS

CCCCCCN(C)Cc1ccc(-c2[nH]c3c(C#N)cnn3c(=O)c2C(C)C)cc1
Ratio IC50 [1]: 22
inhibition [2]: 13%
IC50 [3]: 25 µM
